From ChEMBL document CHEMBL1141593, “Acylpyrogallols as inhibitors of antiapoptotic Bcl-2 proteins” (J Med Chem, 2008)
pIC50, pKi: −log10 of the molar value. Activity calls are given as the source filed them. The calls are words filed in the database; no cut-off is given here.

Key:
PC-3 [1] = assay: Growth inhibition of human PC3 cells after 4 days by WST-8 based assay; assay type: functional, cell-based; settings: PC-3, 96 h
Summary of the method: (§1)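 Cells grown with compound for 4 days, then cell growth read by WST-based assay; IC50 values. Both lines express high levels of Bcl-2, Bcl-xL and Mcl-1.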

MDA-MB-231 [2] = assay: Growth inhibition of human MDA-MB-231 2LMP cells after 4 days by WST-8 based assay; assay type: functional, cell-based; settings: MDA-MB-231, 96 h; summary of the method: as §1
[3] = target: Apoptosis regulator Bcl-2 (Homo sapiens, UniProt P10415); assay: Inhibition of human Bcl-2 protein by ELISA
Sequence of Apoptosis regulator Bcl-2 (P10415 whole entry): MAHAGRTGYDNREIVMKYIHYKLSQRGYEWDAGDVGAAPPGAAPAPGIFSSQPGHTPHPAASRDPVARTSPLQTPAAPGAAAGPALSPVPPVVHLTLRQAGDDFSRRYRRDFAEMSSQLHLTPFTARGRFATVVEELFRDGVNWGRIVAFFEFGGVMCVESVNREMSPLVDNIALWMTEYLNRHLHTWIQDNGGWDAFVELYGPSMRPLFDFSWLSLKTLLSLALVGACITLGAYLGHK
Summary of the method: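 ELISA competitive binding to Bcl-2 using a biotinylated Bim peptide as competitor; IC50 values.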

[4] = target: Induced myeloid leukemia cell differentiation protein Mcl-1 (Homo sapiens, UniProt Q07820); assay: Inhibition of human Mcl-1 protein by fluorescence polarization assay
Sequence of Induced myeloid leukemia cell differentiation protein Mcl-1 (Q07820 whole entry): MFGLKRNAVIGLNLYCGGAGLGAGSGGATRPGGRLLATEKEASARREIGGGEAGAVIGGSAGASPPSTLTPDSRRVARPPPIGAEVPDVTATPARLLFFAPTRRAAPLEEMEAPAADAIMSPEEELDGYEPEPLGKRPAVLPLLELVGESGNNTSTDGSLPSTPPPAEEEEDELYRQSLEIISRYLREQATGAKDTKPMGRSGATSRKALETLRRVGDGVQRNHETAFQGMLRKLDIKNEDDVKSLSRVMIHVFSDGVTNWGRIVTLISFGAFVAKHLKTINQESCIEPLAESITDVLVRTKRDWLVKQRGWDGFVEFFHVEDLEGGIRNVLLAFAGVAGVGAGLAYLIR
Summary of the method: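 Mcl-1 binding by fluorescence-polarization competition assay; Ki values.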

MDA-MB-231 [5] = assay: Induction of apoptosis in human MDA-MB-231 2LMP cells assessed as cell viability at 1 uM after 4 days by trypan blue exclusion assay; assay type: functional; settings: MDA-MB-231, 96 h, read-out: Activity
Summary of the method: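 Cell death scored by trypan blue exclusion after 4 days of exposure at 0.3, 1 and 3 µM; percentage of dead cells reported with ± error.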

PC-3 [6] = assay: Induction of apoptosis in human PC3 cells assessed as cell viability by trypan blue exclusion assay; assay type: functional, cell-based; settings: TDE = time-dependent effect
PC-3 [7] = assay: Induction of apoptosis in human PC3 cells assessed as Cell viability after 4 days by trypan blue exclusion assay; assay type: functional, cell-based
MDA-MB-231 [8] = assay: Induction of apoptosis in human MDA-MB-231 2LMP cells by annexin-5/propidium iodide assay; assay type: functional, cell-based
Summary of the method: (§2)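 Four-day exposure, then apoptosis measured by annexin-V/propidium iodide staining and flow cytometry.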

PC-3 [9] = assay: Induction of apoptosis in human PC3 cells by annexin-5/propidium iodide assay; assay type: functional, cell-based; summary of the method: as §2
MDA-MB-231 [10] = assay: Induction of apoptosis in human MDA-MB-231 2LMP cells assessed as cell viability by trypan blue exclusion assay; assay type: functional, cell-based; settings: TDE = time-dependent effect

| pIC50 (PC-3 [1]) | pIC50 (MDA-MB-231 [2]) | pIC50 [3] | pIC50 [4] | pKi [4] | SMILES | viability at 1 µM (MDA-MB-231 [5]) [%] | Activity (PC-3 [6]) | Activity (PC-3 [7]) | Activity (MDA-MB-231 [8]) | Activity (PC-3 [9]) | Activity (MDA-MB-231 [10]) |
| --- | --- | --- | --- | --- | --- | --- | --- | --- | --- | --- | --- |
| 4.91 | 4.89 | 5.47 | 5.51 | 6.42 | CC(C)c1cc(C(=O)c2ccc(Oc3ccccc3)cc2)c(O)c(O)c1O | – | – | – | – | – | – |
| 5.24 | 5.35 | 5.59 | 5.57 | 6.47 | CC(C)C(=O)c1cc(C(=O)c2ccc(Oc3ccccc3)cc2)c(O)c(O)c1O | – | – | – | – | – | – |
| 6.26 | 6.54 | 6.54 | 5.92 | 6.82 | O=C(c1ccc(Oc2ccccc2)cc1)c1cc(C(=O)c2cccc3ccccc23)c(O)c(O)c1O | – | – | – | – | – | – |

The next lines start with the molecule.

| SMILES | pIC50 (PC-3 [1]) | pIC50 (MDA-MB-231 [2]) | pIC50 [3] | pIC50 [4] | pKi [4] | viability at 1 µM (MDA-MB-231 [5]) [%] | Activity (PC-3 [6]) | Activity (PC-3 [7]) | Activity (MDA-MB-231 [8]) | Activity (PC-3 [9]) | Activity (MDA-MB-231 [10]) |
| --- | --- | --- | --- | --- | --- | --- | --- | --- | --- | --- | --- |
| Cc1cc2c(C(C)C)c(O)c(O)c(C=O)c2c(O)c1-c1c(C)cc2c(C(C)C)c(O)c(O)c(C=O)c2c1O [GOSSYPOL] | 5.60 | 5.43 | – | – | – | – | – | – | – | – | – |
| CC(C)c1cc(C(=O)c2ccccc2)c(O)c(O)c1O | 4.41 | 4.51 | 4.38 | 4.44 | 5.34 | – | – | – | – | – | – |
| O=C(c1ccc(Oc2ccccc2)cc1)c1cc(C(=O)c2nc3ccccc3s2)c(O)c(O)c1O | 6.59 | 6.92 | 6.77 | 6.51 | 7.43 | 58 | tde | Dose-dependent effect | Active | Active | tde |
